ChEMBL document CHEMBL4196209, “Validation of Matrix Metalloproteinase-9 (MMP-9) as a Novel Target for Treatment of Diabetic Foot Ulcers in Humans and Discovery of a Potent and Selective Small-Molecule MMP-9 Inhibitor That Accelerates Healing” (J Med Chem, 2018)
The source made the active and inactive calls. The calls are words filed in the database; no cut-off is given here.

Legend:
[1] = target: T1, Interstitial collagenase (Homo sapiens) (UniProt P03956); test: Inhibition of human recombinant MMP1 catalytic domain at 100 uM using Mca-Lys-Pro-Leu-Gly-Leu-Dpa-Ala-Arg-NH2 substrate
T1 sequence (whole entry): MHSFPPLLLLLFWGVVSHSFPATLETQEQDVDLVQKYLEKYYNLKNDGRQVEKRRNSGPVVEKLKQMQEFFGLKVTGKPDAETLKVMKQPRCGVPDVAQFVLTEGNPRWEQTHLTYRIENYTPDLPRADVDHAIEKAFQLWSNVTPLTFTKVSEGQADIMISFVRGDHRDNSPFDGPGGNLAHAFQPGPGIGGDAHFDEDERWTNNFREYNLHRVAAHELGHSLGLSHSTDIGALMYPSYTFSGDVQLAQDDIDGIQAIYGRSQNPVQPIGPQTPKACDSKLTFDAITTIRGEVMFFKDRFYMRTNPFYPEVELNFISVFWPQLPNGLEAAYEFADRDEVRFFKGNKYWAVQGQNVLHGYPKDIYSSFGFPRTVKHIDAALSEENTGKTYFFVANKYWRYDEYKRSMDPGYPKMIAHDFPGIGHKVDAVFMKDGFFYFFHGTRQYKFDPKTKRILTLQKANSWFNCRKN
How it was run: (§1)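 Fluorogenic continuous assay of recombinant enzymes; Mca-KPLGL-Dpa-AR-NH2 substrate for MMP-1, MMP-8, ADAM10; Mca-PLAQAV-Dpa-RSSSR-NH2 for ADAM9; MOCAc-PLGL-A2pr(Dnp)-AR-NH2 for MMP-2, MMP-9, MMP-14 with Km determined beforehand. Inhibitor stocks 10 mM in DMSO; duplicates, repeated three times; Ki for slow-binding inhibitors from koff/kon.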

[2] = target: 72 kDa type IV collagenase (Homo sapiens, UniProt P08253); test: Slow binding inhibition of human recombinant MMP2 using MOCAc-Pro-Leu-Gly-Leu-A2pr(Dnp)-Ala-Arg-NH2 substrate; how it was run: as §1
[3] = target: Stromelysin-1 (Homo sapiens) (UniProt P08254); test: Inhibition of human recombinant MMP3 catalytic domain at 100 uM using MOCAc-Arg-Pro-Lys-Pro-Val-Glu-Nva-Trp-Arg-Lys(Dnp)-NH2 substrate
[4] = target: T2, Matrilysin (Homo sapiens) (UniProt P09237); test: Inhibition of human recombinant MMP7 at 100 uM using MOCAc-Pro-Leu-Gly-Leu-A2pr(Dnp)-Ala-Arg-NH2 substrate
T2 sequence (whole entry): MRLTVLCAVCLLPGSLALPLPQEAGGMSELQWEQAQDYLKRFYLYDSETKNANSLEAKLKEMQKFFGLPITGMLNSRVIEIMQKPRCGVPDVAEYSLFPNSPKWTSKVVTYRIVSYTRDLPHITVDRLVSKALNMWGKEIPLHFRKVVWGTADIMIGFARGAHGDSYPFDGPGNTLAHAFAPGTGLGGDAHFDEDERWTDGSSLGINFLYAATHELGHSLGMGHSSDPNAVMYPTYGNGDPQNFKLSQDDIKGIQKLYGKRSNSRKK

[5] = target: Matrix metalloproteinase-14 (Homo sapiens, UniProt P50281); test: Slow binding inhibition of human recombinant MMP14 catalytic domain using MOCAc-Pro-Leu-Gly-Leu-A2pr(Dnp)-Ala-Arg-NH2 substrate; how it was run: as §1
[6] = target: T3, Disintegrin and metalloproteinase domain-containing protein 9 (Homo sapiens) (UniProt Q13443); test: Inhibition of human recombinant ADAM9 at 100 uM using Mca-Pro-Leu-Ala-Gln-Ala-Val-Dpa-Arg-Ser-Ser-Ser-Arg-NH2 substrate; how it was run: as §1
T3 sequence (whole entry): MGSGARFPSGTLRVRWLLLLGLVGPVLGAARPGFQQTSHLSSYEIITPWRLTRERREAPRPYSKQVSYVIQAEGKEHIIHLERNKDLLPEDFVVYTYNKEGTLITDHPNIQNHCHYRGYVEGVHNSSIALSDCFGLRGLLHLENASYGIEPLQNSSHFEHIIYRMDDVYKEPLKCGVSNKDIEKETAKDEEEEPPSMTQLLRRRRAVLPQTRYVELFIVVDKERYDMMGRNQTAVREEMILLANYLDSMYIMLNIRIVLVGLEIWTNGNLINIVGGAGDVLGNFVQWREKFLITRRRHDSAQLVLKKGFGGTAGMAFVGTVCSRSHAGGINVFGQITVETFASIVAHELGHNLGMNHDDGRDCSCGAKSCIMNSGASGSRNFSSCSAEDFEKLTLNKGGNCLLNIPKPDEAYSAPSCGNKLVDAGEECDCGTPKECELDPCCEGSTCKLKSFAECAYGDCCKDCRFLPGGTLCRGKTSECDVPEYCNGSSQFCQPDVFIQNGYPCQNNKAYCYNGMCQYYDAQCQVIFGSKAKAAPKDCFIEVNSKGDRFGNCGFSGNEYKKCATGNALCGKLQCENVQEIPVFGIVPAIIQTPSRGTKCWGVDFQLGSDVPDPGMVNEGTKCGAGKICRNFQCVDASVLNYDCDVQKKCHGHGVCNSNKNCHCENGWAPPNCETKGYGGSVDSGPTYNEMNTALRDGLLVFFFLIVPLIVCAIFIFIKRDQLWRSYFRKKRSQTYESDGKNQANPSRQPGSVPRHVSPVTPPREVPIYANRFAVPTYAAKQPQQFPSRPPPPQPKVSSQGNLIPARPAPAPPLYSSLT

[7] = target: T4, Disintegrin and metalloproteinase domain-containing protein 10 (Homo sapiens) (UniProt O14672); test: Inhibition of human recombinant ADAM10 at 100 uM using Mca-Lys-Pro-Leu-Gly-Leu-Dpa-Ala-Arg-NH2 substrate; how it was run: as §1
T4 sequence (whole entry): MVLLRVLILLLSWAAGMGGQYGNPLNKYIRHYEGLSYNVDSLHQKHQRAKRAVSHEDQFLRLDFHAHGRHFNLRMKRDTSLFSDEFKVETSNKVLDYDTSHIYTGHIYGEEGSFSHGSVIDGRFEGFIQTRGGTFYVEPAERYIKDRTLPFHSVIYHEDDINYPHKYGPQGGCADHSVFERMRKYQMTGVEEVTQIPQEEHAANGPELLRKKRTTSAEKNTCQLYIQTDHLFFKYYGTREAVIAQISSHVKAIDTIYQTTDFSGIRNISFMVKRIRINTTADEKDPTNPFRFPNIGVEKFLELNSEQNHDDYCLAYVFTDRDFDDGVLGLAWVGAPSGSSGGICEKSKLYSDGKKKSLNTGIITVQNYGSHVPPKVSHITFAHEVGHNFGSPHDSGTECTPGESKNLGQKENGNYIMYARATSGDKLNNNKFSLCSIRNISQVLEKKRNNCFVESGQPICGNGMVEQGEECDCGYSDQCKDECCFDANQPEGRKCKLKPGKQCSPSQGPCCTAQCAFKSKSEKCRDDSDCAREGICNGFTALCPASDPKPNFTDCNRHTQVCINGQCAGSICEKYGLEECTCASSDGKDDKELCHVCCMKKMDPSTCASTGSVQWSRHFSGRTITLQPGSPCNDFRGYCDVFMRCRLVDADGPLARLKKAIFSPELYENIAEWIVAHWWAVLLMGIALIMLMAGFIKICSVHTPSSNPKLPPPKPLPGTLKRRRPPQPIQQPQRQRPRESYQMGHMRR

Salmonella typhimurium = test: Mutagenicity in Salmonella typhimurium by Ames test; type: toxicity, organism-based; conditions: salmonella enterica subsp. enterica serovar typhimurium
[8] = AUC in C57BLKS/6J db/db mouse plasma at 2 mg/kg, iv dosed as single administration by UPLC-MRM analysis; type: ADME, organism-based
[9] = AUC in C57BLKS/6J db/db mouse plasma at 2 mg/kg applied topically to wounds as single administration by UPLC-MRM analysis; type: ADME, organism-based; conditions: topical or ocular
Mus musculus [10] = test: Induction of wound healing in db/db BKS.Cg-Dock7m+/+ Lepr db/J mouse model of full-thickness excision at 50 ug/wound/day for 14 days dosed topically 1 day after wound creation; type: functional, organism-based
How it was run: (§2)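 Female db/db mice (8 weeks, ~40 g) with 8 mm full-thickness dorsal excision wound, Tegaderm-covered; from day 1, 100 µL of 0.5 mg/mL aqueous solution (50 µg/wound/day) or water vehicle topically once daily for 14 days. Wounds measured days 0, 7, 10, 14; cryosections for H&E re-epithelialization and DQ-collagen in-situ zymography, n = 3/group/time point.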

Mus musculus [11] = test: Induction of wound healing in db/db BKS.Cg-Dock7m+/+ Lepr db/J mouse model of full-thickness excision assessed as increase in re-epithelialization at 50 ug/wound/day for 14 days dosed topically 1 day after wound creation by H and E staining; type: functional, organism-based; how it was run: as §2
Mus musculus [12] = test: Inhibition of MMP9 activity in db/db BKS.Cg-Dock7m+/+ Lepr db/J mouse model of full-thickness excision using DQ-gelatin substrate at 50 ug/wound/day for 14 days dosed topically 1 day after wound creation by in-situ zymography; type: functional, organism-based
Mus musculus [13] = test: Inhibition of MMP8 activity in db/db BKS.Cg-Dock7m+/+ Lepr db/J mouse model of full-thickness excision using DQ-collagen substrate at 50 ug/wound/day for 14 days dosed topically 1 day after wound creation by in-situ zymography; type: functional, organism-based; how it was run: as §2
Mus musculus [14] = test: Induction of wound healing in db/db BKS.Cg-Dock7m+/+ Lepr db/J mouse model of full-thickness excision at 50 ug/wound/day for 7 days dosed topically 1 day after wound creation; type: functional, organism-based; how it was run: as §2
Mus musculus [15] = test: Reduction in ROS generation in db/db BKS.Cg-Dock7m+/+ Lepr db/J mouse model of full-thickness excision at 50 ug/wound/day for 3 days dosed topically 1 day after wound creation by L-012 dye based assay; type: functional, organism-based
How it was run: (§3)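 Wounded db/db mice dosed topically with 50 µg/wound/day or water vehicle; on days 1, 2, 3 and 7 post-wounding, anaesthetised with 2% isoflurane, injected ip with 200 µL L-012 (5 mg/mL in PBS), and bioluminescence imaged immediately at 5-min intervals; n = 3/group/time point.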

Mus musculus [16] = test: Reduction in ROS generation in db/db BKS.Cg-Dock7m+/+ Lepr db/J mouse model of full-thickness excision at 50 ug/wound/day for 7 days dosed topically 1 day after wound creation by L-012 dye based assay; type: functional, organism-based; how it was run: as §3
Mus musculus [17] = test: Reduction in NFkappaB p65 protein levels generation in db/db BKS.Cg-Dock7m+/+ Lepr db/J mouse model of full-thickness excision at 50 ug/wound/day for 1 day dosed topically 1 day after wound creation by ELISA; type: functional, organism-based
Mus musculus [18] = test: Reduction in NFkappaB p65 protein levels generation in db/db BKS.Cg-Dock7m+/+ Lepr db/J mouse model of full-thickness excision at 50 ug/wound/day for 2 days dosed topically 1 day after wound creation by ELISA; type: functional, organism-based
Mus musculus [19] = test: Reduction in NFkappaB p65 protein levels generation in db/db BKS.Cg-Dock7m+/+ Lepr db/J mouse model of full-thickness excision at 50 ug/wound/day for 7 days dosed topically 1 day after wound creation by ELISA; type: functional, organism-based
Mus musculus [20] = test: Reduction in NFkappaB p65 protein levels generation in db/db BKS.Cg-Dock7m+/+ Lepr db/J mouse model of full-thickness excision assessed as p65 AUC level at 50 ug/wound/day for 7 days dosed topically 1 day after wound creation by ELISA (reference value: 834 +/- 121 ug/mg.day); type: functional, organism-based
in vivo = conditions: C57BLKS/6J db/db, mouse, plasma, topical or ocular, 2 mg/kg
[21] = target: T1, Interstitial collagenase (Homo sapiens); test: Inhibition of human recombinant MMP1 catalytic domain using Mca-Lys-Pro-Leu-Gly-Leu-Dpa-Ala-Arg-NH2 substrate; how it was run: as §1

Chain of Stromelysin-1 (Homo sapiens) (P08254 100-477 limits assumed): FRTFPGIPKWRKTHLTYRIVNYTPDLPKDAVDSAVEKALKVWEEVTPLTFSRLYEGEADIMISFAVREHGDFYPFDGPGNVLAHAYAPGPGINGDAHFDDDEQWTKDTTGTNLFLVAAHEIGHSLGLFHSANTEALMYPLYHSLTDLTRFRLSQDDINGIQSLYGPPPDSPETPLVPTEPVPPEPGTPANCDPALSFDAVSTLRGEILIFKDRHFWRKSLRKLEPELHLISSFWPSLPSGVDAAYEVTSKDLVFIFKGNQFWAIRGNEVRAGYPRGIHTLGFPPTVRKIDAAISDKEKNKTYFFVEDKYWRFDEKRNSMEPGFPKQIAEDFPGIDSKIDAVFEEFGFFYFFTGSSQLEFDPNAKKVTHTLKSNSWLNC
Chain of 72 kDa type IV collagenase (P08253 whole entry, the tested form may be a part): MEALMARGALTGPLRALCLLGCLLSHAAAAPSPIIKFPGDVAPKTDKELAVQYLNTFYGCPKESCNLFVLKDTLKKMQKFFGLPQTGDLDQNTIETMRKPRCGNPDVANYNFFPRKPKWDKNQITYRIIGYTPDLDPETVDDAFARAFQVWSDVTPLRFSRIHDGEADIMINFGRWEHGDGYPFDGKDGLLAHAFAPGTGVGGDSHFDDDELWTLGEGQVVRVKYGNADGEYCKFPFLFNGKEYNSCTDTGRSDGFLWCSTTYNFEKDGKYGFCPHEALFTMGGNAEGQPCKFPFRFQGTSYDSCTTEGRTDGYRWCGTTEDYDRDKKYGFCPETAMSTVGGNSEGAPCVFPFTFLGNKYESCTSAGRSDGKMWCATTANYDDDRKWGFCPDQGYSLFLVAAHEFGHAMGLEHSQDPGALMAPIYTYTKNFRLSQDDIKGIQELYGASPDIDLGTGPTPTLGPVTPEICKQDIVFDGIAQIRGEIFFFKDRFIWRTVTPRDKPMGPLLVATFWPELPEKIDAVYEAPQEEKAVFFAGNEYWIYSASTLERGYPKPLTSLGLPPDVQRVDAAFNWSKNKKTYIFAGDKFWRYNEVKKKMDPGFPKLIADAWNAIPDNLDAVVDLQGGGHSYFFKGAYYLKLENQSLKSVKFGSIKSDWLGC

## Cl.NCc1ccc(Oc2ccc(S(=O)(=O)C[C@H]3CS3)cc2)cc1
[1]
  inhibition: 22%
[2]
  Ki: 0.127 µM
[3]
  inhibition: 37%
[4]
  inhibition: 20%
[5]
  Ki: 0.119 µM
[6]
  inhibition: 41%
[7]
  inhibition: 13%
Salmonella typhimurium
  Activity: Non-Toxic
[8]
  AUC: 583 nM·h
[9]
  AUC: 21.7 nM·h
Mus musculus [10]
  Activity: Active
Mus musculus [11]
  Activity: Active
Mus musculus [12]
  inhibition: Active
Mus musculus [13]
  inhibition: inactive
Mus musculus [14]
  Activity: Active
Mus musculus [15]
  Activity: Active
Mus musculus [16]
  Activity: Active
Mus musculus [17]
  Activity: Active
Mus musculus [18]
  Activity: Active
Mus musculus [19]
  Activity: Active
Mus musculus [20]
  AUC: 492 µg/mg/day
In vivo
  bioavailability: 3.7%

## O=S(=O)(CC1CS1)c1ccc(Oc2ccc(O)cc2)cc1 (stereo not drawn)
[21]
  A0.5: Nottraceable

## NCc1ccc(Oc2ccc(S(=O)(=O)CC3CS3)cc2)cc1 (racemic)
[1]
  inhibition: 4%
[3]
  inhibition: 23%
[4]
  inhibition: 1%
[6]
  inhibition: 31%
[7]
  inhibition: 14%
Mus musculus [10]
  Activity: inactive
Mus musculus [11]
  Activity: Active
Mus musculus [12]
  inhibition: Active
Mus musculus [13]
  inhibition: Active

## NCc1ccc(Oc2ccc(S(=O)(=O)C[C@@H]3CS3)cc2)cc1
[1]
  inhibition: 24%
[2]
  Ki: 0.037 µM
[3]
  inhibition: 22%
[4]
  inhibition: 15%
[5]
  Ki: 0.053 µM
[6]
  inhibition: 25%
[7]
  inhibition: 5%
Mus musculus [10]
  Activity: inactive
Mus musculus [11]
  Activity: Active
Mus musculus [12]
  inhibition: Active
Mus musculus [13]
  inhibition: Active
